Experimental data: ChEMBL document CHEMBL5046320, “A Stepwise Targeting Curcumin Derivative, Ser@TPP@CUR, for Acute Kidney Injury” (ACS Med Chem Lett, 2022)
The source made the active and inactive calls. No cut-off for these calls is given here.

What was measured:
HK-2 [1] = assay: Induction of apoptosis in LPS-induced HK-2 cells assessed as increase in mitochondrial cytochrome C protein expression pretreated with LPS followed by compound addition incubated for 24 hrs by immunoblotting analysis; assay type: functional, cell-based; conditions: Homo sapiens
Outline: (§1)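 LPS-treated HK-2 cells; cytochrome c in mitochondrial and cytosolic fractions, cleaved caspase-9 and cleaved caspase-3 detected by immunoblot, normalised to β-actin; mean ± SD, n = 3.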

Kidney [2] = assay: Antioxidant activity against LPS-induced acute kidney injured Balb/c mouse model assessed as reduction of increased MDA level at 4 mg/kg,iv; assay type: functional, organism-based
Outline: (§2)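 SOD, GSH and MDA levels determined in renal tissue of LPS-induced AKI mice after treatment at CUR 4 mg/kg; n = 6.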

HK-2 [3] = assay: Induction of apoptosis in LPS-induced HK-2 cells assessed as inhibition of cleaved caspase-3 protein expression pretreated with LPS followed by compound addition incubated for 24 hrs by immunoblotting analysis; assay type: functional, cell-based; conditions: Homo sapiens; outline: as §1
Mus musculus [4] = assay: Nephroprotective activity against LPS-induced acute kidney injured Balb/c mouse model assessed as reduction in blood urea nitrogen level at 4 mg/kg,iv by automatic biochemical analysis; assay type: functional, organism-based
Outline: (§3)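 Scr and BUN measured on automatic biochemical analyzer 24 h after administration (CUR, 4 mg/kg) to LPS-induced AKI mice; n = 6.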

Kidney [5] = assay: Antioxidant activity against acute kidney injured Balb/c mouse kidney assessed as reduction of nitrotyrosine expression at 4 mg/kg,iv by immunohistochemistry analysis; assay type: functional, organism-based
Outline: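 Renal sections from AKI mice stained by immunohistochemistry for nitrotyrosine after treatment at CUR 4 mg/kg; scale bar 50 μm.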

[6] = Drug distribution in kidney of acute kidney injured Balb/c mouse model assessed as increase in CUR level at 4 mg/kg, iv after 2 hrs of administration by IVIS Lumina III analysis; assay type: ADME, organism-based; conditions: in vivo
Outline: (§4)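 Normal or AKI mice given intravenous dose (CUR, 4 mg/kg); heart, lung, liver, spleen and kidney imaged ex vivo 2 h later on IVIS Lumina III; tissue distribution as mean ± SD, n = 6.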

[7] = Drug uptake in LPS stimulated human HK-2 cells pretreated with LPS for 12 hrs followed by compound addition incubated for 2 to 6 hrs by flow cytometry method; assay type: ADME, cell-based; conditions: time 2-6 hrs
Outline: (§5)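 HK-2 cells with or without LPS treatment incubated with compound for 2.0 and 6.0 h; uptake imaged by fluorescence microscopy; flow cytometry at 2.0 h.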

Mus musculus [8] = assay: Nephroprotective activity against LPS-induced acute kidney injured Balb/c mouse model assessed as reduction in serum creatinine level at 4 mg/kg,iv by automatic biochemical analysis; assay type: functional, organism-based; outline: as §3
Kidney [9] = assay: Antioxidant activity against LPS-induced acute kidney injured Balb/c mouse model assessed as increase in kidney GSH level at 4 mg/kg,iv; assay type: functional, organism-based; outline: as §2
HK-2 [10] = assay: Induction of apoptosis in LPS-induced human HK-2 cells assessed as inhibition of cytochrome c protein expression pretreated with LPS followed by compound addition incubated for 24 hrs by immunoblotting analysis; assay type: functional, cell-based; outline: as §1
Kidney [11] = assay: Nephroprotective activity against acute kidney injured Balb/c mouse kidney assessed as decrease in disappeared and expanded tubular border brush at 4 mg/kg,iv by H and E staining based assay; assay type: functional, organism-based
Outline: (§6)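 Renal tissue of AKI mice stained with H&E and examined by optical microscopy for tubular epithelial swelling, vacuolar degeneration and brush border loss; treatment at CUR 4 mg/kg.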

Kidney [12] = assay: Antioxidant activity against LPS-induced acute kidney injured Balb/c mouse model assessed as increase in kidney superoxide dismutase level at 4 mg/kg,iv; assay type: functional, organism-based; outline: as §2
[13] = Drug distribution in kidney of acute kidney injured Balb/c mouse model assessed as KIM1 receptor mediated endocytosis at 4 mg/kg, iv by fluorescence imaging based assay; assay type: ADME, organism-based; conditions: in vivo
Outline: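 Renal tissue of AKI mice examined by fluorescence imaging for colocalization of compound (green) with immunostained KIM-1 receptor (red); free CUR as control.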

[14] = Drug uptake in human HK-2 cells incubated for 2 to 6 hrs by inversed fluorescence microscope analysis; assay type: ADME, cell-based; conditions: time 2-6 hrs; outline: as §5
Kidney [15] = assay: Nephroprotective activity against acute kidney injured Balb/c mouse kidney assessed as decrease in vacuolar degeneration at 4 mg/kg,iv by H and E staining based assay; assay type: functional, organism-based; outline: as §6
HK-2 [16] = assay: Antioxidant activity in human HK-2 cells assessed as reduction in LPS induced intracellular nitrotyrosine expression level pretreated with LPS for 24 hr followed by compound addition incubated for 2 hr by fluorescence imaging based assay; assay type: functional, cell-based
Kidney [17] = assay: Nephroprotective activity against acute kidney injured Balb/c mouse kidney assessed as decrease in swollen tubular epithelial cells at 4 mg/kg,iv by H and E staining based assay; assay type: functional, organism-based; outline: as §6
[18] = Drug uptake in LPS stimulated human HK-2 cells pretreated with LPS for 12 hrs followed by compound addition incubated for 2 to 6 hrs by inversed fluorescence microscope analysis; assay type: ADME, cell-based; conditions: time 2-6 hrs; outline: as §5
HK-2 [19] = assay: Antioxidant activity in human HK-2 cells assessed as reduction in LPS induced mitochondrial reactive oxygen species generation at 7.16 ug/ml pretreated with LPS for 24 hr followed by compound addition incubated for 2 hr by MitoSOX staining based inverted fluorescent microscopic analysis; assay type: functional, cell-based; conditions: dose 7.16 µg/ml
Outline: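 LPS-treated HK-2 cells exposed to test agent (7.16 μg/mL); mitochondrial superoxide visualised with MitoSOX Red indicator by fluorescence imaging.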

Kidney [20] = assay: Anti-inflammatory activity against LPS-induced acute kidney injured Balb/c mouse model assessed as reduction in kidney IL-6 level at 4 mg/kg,iv by ELISA; assay type: functional, organism-based
Outline: (§7)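 TNF-α and IL-6 measured by ELISA in renal tissue of LPS-induced AKI mice after CUR-based treatment (CUR, 4 mg/kg); n = 6.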

Mus musculus [21] = assay: Antioxidant activity against LPS-induced acute kidney injured Balb/c mouse mitochondrial fraction of kidney assessed as reduction of H2O2 generation at 4 mg/kg,iv by Amplex Red dye Hydrogen Peroxide assay; assay type: functional, organism-based; conditions: Mitochondria
Outline: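 Mitochondria isolated intact from renal tissue of LPS-induced AKI mice; H₂O₂ production measured with Amplex Red H₂O₂/peroxidase detection kit after treatment at CUR 4 mg/kg; n = 6.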

[22] = Drug uptake in human HK-2 cells assessed as increase in fluorescence intensity pretreated with LPS for 12 hrs followed by compound addition incubated for 6 hrs by mitotracker red based inverted microscopic analysis; assay type: ADME, cell-based; conditions: hk-2, 6 h
Outline: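 HK-2 cells co-stained with MitoTracker Red; mitochondrial colocalization of compound imaged by fluorescence microscopy; free CUR as control.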

[23] = Drug distribution in kidney of Balb/c mouse model assessed as increase in CUR level at 4 mg/kg, iv after 2 hrs of administration by IVIS Lumina III analysis; assay type: ADME, organism-based; conditions: in vivo; outline: as §4
HK-2 [24] = assay: Nephroprotective activity against LPS induced human HK-2 cells assessed as increase in cell viability at 3 ug/ml incubated for 24 hrs by MTT assay relative to control; assay type: functional; conditions: dose 3 µg/ml
Outline: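 HK-2 cells exposed to 15 μg/mL LPS for 24 h; viability assessed by MTT assay; n = 6.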

[25] = Drug uptake in LPS induced inflammation in human HK-2 cells assessed as decrease internalization in presence of Ser pretreated with LPS for 6 hr followed by compound addition incubated for 2 hr by flow cytometry; conditions: hk-2, 2 h
Kidney [26] = assay: Anti-inflammatory activity against LPS-induced acute kidney injured Balb/c mouse model assessed as reduction in kidney TNF alpha level at 4 mg/kg,iv by ELISA; assay type: functional, organism-based; outline: as §7
HK-2 [27] = assay: Induction of apoptosis in LPS-induced HK-2 cells assessed as inhibition of cleaved caspase-9 protein expression pretreated with LPS followed by compound addition incubated for 24 hrs by immunoblotting analysis; assay type: functional, cell-based; conditions: Homo sapiens; outline: as §1

SMILES: COc1cc(/C=C/C(=O)CC(=O)/C=C/c2ccc(OC(=O)C(N)CO)c(OC)c2)ccc1OC(=O)CCCC[P+](c1ccccc1)(c1ccccc1)c1ccccc1.[Br-] (configuration not stated)
- Activity (HK-2 [1]): Active
- Activity (Kidney [2]): Active
- Activity (HK-2 [3]): Active
- Activity (Mus musculus [4]): Active
- Activity (Kidney [5]): Active
- Drug uptake [6]: Active
- Drug uptake [7]: Active
- Activity (Mus musculus [8]): Active
- Activity (Kidney [9]): Active
- Activity (HK-2 [10]): Active
- Activity (Kidney [11]): Active
- Activity (Kidney [12]): Active
- Drug uptake [13]: Active
- Drug uptake [14]: Not Active
- Activity (Kidney [15]): Active
- Activity (HK-2 [16]): Active
- Activity (Kidney [17]): Active
- Drug uptake [18]: Active
- Activity (HK-2 [19]): Active
- Activity (Kidney [20]): Active
- Activity (Mus musculus [21]): Active
- Drug uptake [22]: Active
- Drug uptake [23]: Not Active
- Activity (HK-2 [24]): 40%
- Drug uptake [25]: Active
- Activity (Kidney [26]): Active
- Activity (HK-2 [27]): Active
